Measurements gathered from unrelated publications.
Compare with care: the assays were run in different laboratories.
Target: Rhodopsin kinase GRK1 (GRK1, Homo sapiens, UniProt Q15835)
Residues used in one study (Q15835 1-563): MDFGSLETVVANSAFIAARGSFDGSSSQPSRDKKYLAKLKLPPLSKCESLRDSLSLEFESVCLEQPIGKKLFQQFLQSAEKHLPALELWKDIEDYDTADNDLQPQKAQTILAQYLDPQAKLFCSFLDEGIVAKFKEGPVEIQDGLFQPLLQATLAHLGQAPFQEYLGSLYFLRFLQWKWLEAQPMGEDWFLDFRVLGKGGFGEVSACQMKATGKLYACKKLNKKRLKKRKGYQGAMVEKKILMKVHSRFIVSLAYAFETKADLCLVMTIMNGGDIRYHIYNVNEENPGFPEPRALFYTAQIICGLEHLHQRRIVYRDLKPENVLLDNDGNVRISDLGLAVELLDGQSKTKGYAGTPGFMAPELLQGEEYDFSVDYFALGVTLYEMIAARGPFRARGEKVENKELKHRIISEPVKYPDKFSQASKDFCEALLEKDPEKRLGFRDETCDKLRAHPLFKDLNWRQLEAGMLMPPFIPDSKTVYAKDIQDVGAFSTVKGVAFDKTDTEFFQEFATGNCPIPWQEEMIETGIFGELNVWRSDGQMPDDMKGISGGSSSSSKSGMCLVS

| SMILES | read-out | mode | method | concentration | endpoint | value |
| --- | --- | --- | --- | --- | --- | --- |
| C[C@H](c1ccc(F)cc1)N(Cc1cccc(C(=O)O)c1)C(=O)c1cnc2ccccc2c1 | cell-free assay |  | competition with immobilised ligand | 1 µM | remaining binding | 100% |
| Cc1ccc(C(=O)Nc2ccc(CN3CCN(C)CC3)c(C(F)(F)F)c2)cc1C#Cc1cnc2cccnn12 | enzyme activity | inhibitor |  | 23.5 nM | remaining activity | 93% |
| N#CC1c2c([nH]c3c(Cl)c(Cl)ccc23)C(=O)NC12CCCCC2 (racemic) | thermal stability |  | DSF | 10 µM | ΔTm | 0.6 °C |
| Cc1sc(C(=O)NC2COC2)cc1-n1cc(NC(=O)Nc2c(F)cccc2Cl)cn1 | enzyme activity | inhibitor |  | 10 µM | remaining activity | 113% |
| CN1CC(Oc2cnc(C#N)cc2-c2ccn3nc(NC(=O)C4CC4)cc3c2)C1 | enzyme activity | inhibitor |  | 1 µM | inhibition | 1% |
| CC(C)CC(=O)N1CCc2nc(-c3ccc(Br)cc3)nc(N(C)Cc3ccccc3)c2C1 | cell-free assay |  | competition with immobilised ligand | 0.1 µM | remaining binding | 100% |
| Nc1ncnc2occ(-c3ccc(NC(=O)Nc4cc(C(F)(F)F)ccc4F)cc3)c12 | cell-free assay | inhibitor |  | 20 µM | remaining signal | 100% |
| Cn1c2c(c3ccc(Cl)c(Cl)c31)C(C#N)C1(CCCCC1)NC2=O (racemic) | thermal stability |  | DSF | 10 µM | ΔTm | 0.1 °C |
| O=C(Nc1cnn(-c2csc(C(=O)NC3COC3)c2)c1)Nc1c(F)cccc1Cl | enzyme activity | inhibitor |  | 5 µM | remaining activity | 92.9% |
| Cn1c2c(Cl)c(Cl)ccc2c2cc[nH]c(=O)c21 | thermal stability |  | DSF | 10 µM | ΔTm | 1.5 °C |
| Cc1cc(NC(=O)c2cccc(S(F)(F)(F)(F)F)c2)cc(-n2ccn3nc(-c4cccnc4)cc23)c1 | cell-free assay |  | competition with immobilised ligand | 1 µM | remaining binding | 50.4% |
| CCN1CCC2(CC1)NC(=O)c1c(c3ccc(Cl)c(Cl)c3n1C)C2C#N (racemic) | thermal stability |  | DSF | 10 µM | ΔTm | 1.2 °C |
| COc1ccc2c(c1)O[C@H](c1ccc(OC)c(OC)c1)C[C@@H]2NC(=O)C1(c2ccc3c(c2)OC(F)(F)O3)CC1 | cell-free assay |  | competition with immobilised ligand | 1 µM | remaining binding | 97% |
| Cn1c2c(c3ccc(Cl)c(Cl)c31)C(C#N)C1(CCN(C(=O)OC(C)(C)C)CC1)NC2=O (racemic) | thermal stability |  | DSF | 10 µM | ΔTm | 0 °C |
| COc1cc(Cl)c(C(=O)N[C@@H](CN[C@H]2CC[C@@H](N)CC2)Cc2ccc(C#N)cc2)cc1-c1ccc(CN[C@H](C)c2ccc(C)cc2)o1 | enzyme activity | inhibitor |  | 1 µM | remaining activity | 100% |
